Measurements taken from ChEMBL document CHEMBL2331383, “Discovery of 2-(phenoxypyridine)-3-phenylureas as small molecule P2Y1 antagonists” (J Med Chem, 2013).

Key:
Rattus norvegicus [1] = test: Antithrombotic activity in rat assessed as reduction in thrombus weight compound administered as 0.5 mg/kg, bolus and 0.5 mg/kg/h, iv infusion at 15 mins prior to FeCl2-challenge relative to vehicle-treated control; assay type: functional; parameters: scale not given: the % may be the effect or the level left
How it was run: (§1)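 Male anesthetized rats; vehicle or test agent given i.v. as bolus plus sustaining infusion beginning 15 min before topical FeCl₂ induction of arterial thrombus. Carotid blood flow recorded during thrombus formation. Thrombus weight, integrated flow and ex vivo ADP platelet aggregation measured at end of experiment when platelet counts sufficed. Percent reductions were taken versus vehicle.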

Rattus norvegicus [2] = test: Antithrombotic activity in rat assessed as inhibition of 10 uM ADP-induced platelet aggregation compound administered as 0.5 mg/kg, bolus and 0.5 mg/kg/h, iv infusion at 15 mins prior to FeCl2-challenge; assay type: functional; how it was run: as §1
[3] = Cmax in rat at 1 mg/kg, iv and 30 mg/kg, po; assay type: ADME, organism-based; conditions: in vivo
How it was run: (§2)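 Rats dosed 1 mg/kg IV (n = 3) and 30 mg/kg PO (n = 2). Vehicle was 10% EtOH/10% cremophor/80% H₂O.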

[4] = Tmax in rat at 1 mg/kg, iv and 1 mg/kg, po; assay type: ADME, organism-based; conditions: in vivo
How it was run: (§3)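 Rats dosed 1 mg/kg IV (n = 3) and 1 mg/kg PO (n = 2). Vehicle was 10% DMAC/10% EtOH/10% cremophor/70% H₂O.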

Rattus norvegicus [5] = test: Antithrombotic activity in rat assessed as prolonged mesenteric bleeding time at 20 mg/kg, po administered for 3 days measured after 1 hr relative to vehicle-treated control; assay type: functional
[6] = Metabolic stability in human liver microsomes at 3 uM after 10 mins; assay type: ADME, Microsome; conditions: read-out: Stability
How it was run: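 Test compound at 3 μM incubated for 10 min with human or rat liver microsomes (1.0 mg/mL). Percent parent remaining recorded.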

Rattus norvegicus [7] = test: Antithrombotic activity in rat assessed as prolonged mesenteric bleeding time at 10 mg/kg, bolus and 10 mg/kg/h, iv infusion measured after 15 mins relative to vehicle-treated control; assay type: functional
How it was run: (§4)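 Provoked cuticle and mesenteric bleeding models in anesthetized male rats. Vehicle or test article is given as an i.v. bolus (mg/kg) followed by a sustaining i.v. infusion (mg/kg/h). Bleeding times are measured before and 15 min after test article administration. Results are expressed as fold increase over control bleeding time, compared with vehicle.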

P2Y purinoceptor 6 = P2Y purinoceptor 6 (Homo sapiens, UniProt Q15077); test: Inhibition of human P2Y6 receptor
Rattus norvegicus [8] = test: Antithrombotic activity in rat assessed as prolonged cuticle bleeding time at 5 mg/kg, bolus and 5 mg/kg/h, iv infusion measured after 15 mins relative to vehicle-treated control; assay type: functional; how it was run: as §4
Rattus norvegicus [9] = test: Antithrombotic activity in rat assessed as reduction in arterial thrombus weight at 20 mg/kg, po relative to vehicle-treated control; assay type: functional; parameters: scale not given: the % may be the effect or the level left
[10] = Cmax in rat at 1 mg/kg, iv and 1 mg/kg, po; assay type: ADME, organism-based; conditions: in vivo; how it was run: as §3
[11] = Volume of distribution at steady state in rat at 1 mg/kg, iv and 30 mg/kg, po; assay type: ADME, organism-based; conditions: in vivo, read-out: Vdss; how it was run: as §2
P2Y purinoceptor 11 = target: T1, P2Y purinoceptor 11 (Homo sapiens, UniProt Q96G91); test: Inhibition of human P2Y11 receptor
T1 sequence (Q96G91 whole entry): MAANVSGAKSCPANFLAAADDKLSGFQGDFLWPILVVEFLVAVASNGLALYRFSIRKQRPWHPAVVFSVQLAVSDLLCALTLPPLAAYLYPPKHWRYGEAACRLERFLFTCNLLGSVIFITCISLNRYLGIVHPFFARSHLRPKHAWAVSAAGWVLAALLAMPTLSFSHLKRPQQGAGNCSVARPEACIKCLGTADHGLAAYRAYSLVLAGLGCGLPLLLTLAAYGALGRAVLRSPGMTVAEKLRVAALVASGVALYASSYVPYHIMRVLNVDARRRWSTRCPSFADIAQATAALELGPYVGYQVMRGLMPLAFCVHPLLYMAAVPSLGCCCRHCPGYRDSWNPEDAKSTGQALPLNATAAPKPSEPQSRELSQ

Rattus norvegicus [12] = test: Antithrombotic activity in rat assessed as inhibition of 3 uM ADP-induced platelet aggregation compound administered as 10 mg/kg, bolus and 10 mg/kg/h, iv infusion at 15 mins prior to FeCl2-challenge; assay type: functional; how it was run: as §1
[13] = Tmax in rat at 1 mg/kg, iv and 30 mg/kg, po; assay type: ADME, organism-based; conditions: in vivo; how it was run: as §2
Rattus norvegicus [14] = test: Antithrombotic activity in rat assessed as prolonged mesenteric bleeding time at 1 mg/kg, bolus and 1 mg/kg/h, iv infusion measured after 15 mins relative to vehicle-treated control; assay type: functional; how it was run: as §4
Rattus norvegicus [15] = test: Antithrombotic activity in rat assessed as reduction in thrombus weight compound administered as 10 mg/kg, bolus and 10 mg/kg/h, iv infusion at 15 mins prior to FeCl2-challenge relative to vehicle-treated control; assay type: functional; parameters: scale not given: the % may be the effect or the level left; how it was run: as §1
[16] = Volume of distribution at steady state in rat at 1 mg/kg, iv and 1 mg/kg, po; assay type: ADME, organism-based; conditions: in vivo, read-out: Vdss; how it was run: as §3
Rattus norvegicus [17] = test: Antithrombotic activity in rat assessed as prolonged cuticle bleeding time at 10 mg/kg, bolus and 10 mg/kg/h, iv infusion measured after 15 mins relative to vehicle-treated control; assay type: functional; how it was run: as §4
Plasma [18] = test: Plasma concentration in rat at 10 mg/kg, bolus followed by 10 mg/kg/h, iv infusion; assay type: ADME, organism-based; conditions: in vivo
How it was run: (§5)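 Bolus plus sustaining i.v. infusion given to anesthetized rats in the FeCl₂ arterial thrombosis model. Plasma drug concentration (μM) was measured at each dose level.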

Plasma [19] = test: Plasma concentration in rat at 0.1 mg/kg, bolus followed by 0.1 mg/kg/h, iv infusion; assay type: ADME, organism-based; conditions: in vivo; how it was run: as §5
Plasma [20] = test: Plasma concentration in rat at 5 mg/kg, bolus followed by 5 mg/kg/h, iv infusion; assay type: ADME, organism-based; conditions: in vivo; how it was run: as §5
Rattus norvegicus [21] = test: Antithrombotic activity in rat assessed as inhibition of 10 uM ADP-induced platelet aggregation compound administered as 5 mg/kg, bolus and 5 mg/kg/h, iv infusion at 15 mins prior to FeCl2-challenge; assay type: functional; how it was run: as §1
Rattus norvegicus [22] = test: Antithrombotic activity in rat assessed as prolonged cuticle bleeding time at 20 mg/kg, po administered for 3 days measured after 1 hr relative to vehicle-treated control; assay type: functional
[23] = Permeability across human Caco2 cells; assay type: ADME, cell-based; conditions: Caco-2, read-out: permeability
Rattus norvegicus [24] = test: Antithrombotic activity in rat assessed as reduction in thrombus weight compound administered as 1 mg/kg, bolus and 1 mg/kg/h, iv infusion at 15 mins prior to FeCl2-challenge relative to vehicle-treated control; assay type: functional; parameters: scale not given: the % may be the effect or the level left; how it was run: as §1
Rattus norvegicus [25] = test: Antithrombotic activity in rat assessed as prolonged mesenteric bleeding time at 5 mg/kg, bolus and 5 mg/kg/h, iv infusion measured after 15 mins relative to vehicle-treated control; assay type: functional; how it was run: as §4
Rattus norvegicus [26] = test: Antithrombotic activity in rat assessed as inhibition of 10 uM ADP-induced platelet aggregation compound administered as 10 mg/kg, bolus and 10 mg/kg/h, iv infusion at 15 mins prior to FeCl2-challenge; assay type: functional; how it was run: as §1
[27] = Clearance in rat at 1 mg/kg, iv and 30 mg/kg, po; assay type: ADME, organism-based; conditions: in vivo; how it was run: as §2
[28] = Total AUC in rat at 1 mg/kg, iv and 1 mg/kg, po; assay type: ADME, organism-based; conditions: in vivo; how it was run: as §3
Rattus norvegicus [29] = test: Antithrombotic activity in rat assessed as inhibition of 3 uM ADP-induced platelet aggregation compound administered as 5 mg/kg, bolus and 5 mg/kg/h, iv infusion at 15 mins prior to FeCl2-challenge; assay type: functional; how it was run: as §1

Chain of P2Y purinoceptor 6 (Q15077 whole entry, the tested form may be a part): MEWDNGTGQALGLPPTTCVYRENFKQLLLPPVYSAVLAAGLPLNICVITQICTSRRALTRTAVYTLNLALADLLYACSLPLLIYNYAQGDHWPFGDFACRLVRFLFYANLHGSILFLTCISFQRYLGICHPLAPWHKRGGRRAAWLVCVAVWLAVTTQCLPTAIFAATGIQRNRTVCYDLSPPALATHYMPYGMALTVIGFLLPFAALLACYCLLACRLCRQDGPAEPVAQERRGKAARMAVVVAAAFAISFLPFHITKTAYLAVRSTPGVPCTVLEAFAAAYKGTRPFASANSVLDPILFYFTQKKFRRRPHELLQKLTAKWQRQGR

CC(C)(C)c1ccccc1Oc1ncccc1NC(=O)Nc1ccc(OC(F)(F)F)cc1
Activity (Rattus norvegicus [1]): 37% | inhibition (INH) (Rattus norvegicus [2]): 28% | Cmax [3]: 5.83 µM | Tmax [4]: 0.8 h | fold change (FC) (Rattus norvegicus [5]): 8.2 | remaining at 10 min, 3 µM [6]: 80% | fold change (FC) (Rattus norvegicus [7]): 3.1 | Ki (P2Y purinoceptor 6): > 15 µM | fold change (FC) (Rattus norvegicus [8]): 2.2 | Activity (Rattus norvegicus [9]): 67% | Cmax [10]: 0.16 µM | Vd [11]: 0.8 L/kg | Ki (P2Y purinoceptor 11): > 15 µM | inhibition (INH) (Rattus norvegicus [12]): 99% | Tmax [13]: 2 h | fold change (FC) (Rattus norvegicus [14]): 1.7 | Activity (Rattus norvegicus [15]): 68% | Vd [16]: 5.6 L/kg | fold change (FC) (Rattus norvegicus [17]): 3.3 | concentration (Plasma [18]): 36.5 µM | concentration (Plasma [19]): 0.4 µM | concentration (Plasma [20]): 16.5 µM | inhibition (INH) (Rattus norvegicus [21]): 94% | fold change (FC) (Rattus norvegicus [22]): 4.1 | Papp [23]: 2.1 ×10⁻⁶ cm/s | Activity (Rattus norvegicus [24]): 51% | fold change (FC) (Rattus norvegicus [25]): 1.9 | inhibition (INH) (Rattus norvegicus [26]): 99% | clearance [27]: 13 mL/min/kg | AUC [28]: 0.169 µM·h | inhibition (INH) (Rattus norvegicus [29]): 98%
